In ChEMBL document CHEMBL2062453, “Lead optimization through VLAK protocol: new annelated pyrrolo-pyrimidine derivatives as antitumor agents” (2012):

Experiments:
Assay type in all cases: functional
K562 = experiment: Cytotoxicity against human K562 cells assessed as cell growth at 10 uM after 48 hrs by SRB assay relative to control; conditions: K562, 48 h, read-out: Activity
How it was run: (§1)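 NCI primary screen of about 60 human tumour lines. Cells inoculated and preincubated, then a single test concentration added and cultures incubated 48 h. Result given as percent growth (G%) of treated versus untreated control cells.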

HOP-62 = experiment: Cytotoxicity against human HOP62 cells assessed as cell growth at 10 uM after 48 hrs by SRB assay relative to control; conditions: HOP-62, 48 h, read-out: Activity; how it was run: as §1
NCI-H226 = experiment: Cytotoxicity against human NCI-H226 cells assessed as cell growth at 10 uM after 48 hrs by SRB assay relative to control; conditions: NCI-H226, 48 h, read-out: Activity
NCI-H23 = experiment: Cytotoxicity against human NCI-H23 cells assessed as cell growth at 10 uM after 48 hrs by SRB assay relative to control; conditions: NCI-H23, 48 h, read-out: Activity
COLO 205 = experiment: Cytotoxicity against human COLO205 cells assessed as cell growth at 10 uM after 48 hrs by SRB assay relative to control; conditions: COLO 205, 48 h, read-out: Activity; how it was run: as §1
HCC 2998 = experiment: Cytotoxicity against human HCC2998 cells assessed as cell growth at 10 uM after 48 hrs by SRB assay relative to control; conditions: HCC 2998, 48 h, read-out: Activity; how it was run: as §1
HCT-116 = experiment: Cytotoxicity against human HCT116 cells assessed as cell growth at 10 uM after 48 hrs by SRB assay relative to control; conditions: HCT-116, 48 h, read-out: Activity; how it was run: as §1
HCT-15 = experiment: Cytotoxicity against human HCT15 cells assessed as cell growth at 10 uM after 48 hrs by SRB assay relative to control; conditions: HCT-15, 48 h, read-out: Activity; how it was run: as §1
KM12 = experiment: Cytotoxicity against human KM12 cells assessed as cell growth at 10 uM after 48 hrs by SRB assay relative to control; conditions: KM12, 48 h, read-out: Activity; how it was run: as §1
SW-620 = experiment: Cytotoxicity against human SW620 cells assessed as cell growth at 10 uM after 48 hrs by SRB assay relative to control; conditions: SW-620, 48 h, read-out: Activity
How it was run: (§2)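 NCI single-dose primary screen across about 60 human tumour lines. Each line was inoculated and preincubated on microtiter plates, then exposed to one concentration of agent for 48 h. Growth is reported as percent growth (G%) of treated cells versus untreated control cells.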

SNB-75 = experiment: Cytotoxicity against human SNB75 cells assessed as cell growth at 10 uM after 48 hrs by SRB assay relative to control; conditions: SNB-75, 48 h, read-out: Activity
Malme-3M = experiment: Cytotoxicity against human MALME-3M cells assessed as cell growth at 10 uM after 48 hrs by SRB assay relative to control; conditions: read-out: Activity; how it was run: as §1
MDA-MB-435 = experiment: Cytotoxicity against human MDA-MB-435 cells assessed as cell growth at 10 uM after 48 hrs by SRB assay relative to control; conditions: MDA-MB-435, 48 h, read-out: Activity
SK-MEL-2 = experiment: Cytotoxicity against human SK-MEL-2 cells assessed as cell growth at 10 uM after 48 hrs by SRB assay relative to control; conditions: SK-MEL-2, 48 h, read-out: Activity
OVCAR-3 = experiment: Cytotoxicity against human OVCAR3 cells assessed as cell growth at 10 uM after 48 hrs by SRB assay relative to control; conditions: OVCAR-3, 48 h, read-out: Activity
OVCAR-8 = experiment: Cytotoxicity against human OVCAR8 cells assessed as cell growth at 10 uM after 48 hrs by SRB assay relative to control; conditions: OVCAR-8, 48 h, read-out: Activity
786-0 = experiment: Cytotoxicity against human 786-0 cells assessed as cell growth at 10 uM after 48 hrs by SRB assay relative to control; conditions: 786-0, 48 h, read-out: Activity; how it was run: as §1
A498 = experiment: Cytotoxicity against human A498 cells assessed as cell growth at 10 uM after 48 hrs by SRB assay relative to control; conditions: A498, 48 h, read-out: Activity; how it was run: as §1
CAKI-1 = experiment: Cytotoxicity against human Caki1 cells assessed as cell growth at 10 uM after 48 hrs by SRB assay relative to control; conditions: CAKI-1, 48 h, read-out: Activity; how it was run: as §1
SN12C = experiment: Cytotoxicity against human SN12C cells assessed as cell growth at 10 uM after 48 hrs by SRB assay relative to control; conditions: read-out: Activity
TK-10 = experiment: Cytotoxicity against human TK10 cells assessed as cell growth at 10 uM after 48 hrs by SRB assay relative to control; conditions: TK-10, 48 h, read-out: Activity; how it was run: as §2
PC-3 = experiment: Cytotoxicity against human PC3 cells assessed as cell growth at 10 uM after 48 hrs by SRB assay relative to control; conditions: PC-3, 48 h, read-out: Activity
MCF7 = experiment: Cytotoxicity against human MCF7 cells assessed as cell growth at 10 uM after 48 hrs by SRB assay relative to control; conditions: MCF7, 48 h, read-out: Activity; how it was run: as §1
MDA-MB-231 = experiment: Cytotoxicity against human MDA-MB-231 cells assessed as cell growth at 10 uM after 48 hrs by SRB assay relative to control; conditions: MDA-MB-231, 48 h, read-out: Activity; how it was run: as §1
BT-549 = experiment: Cytotoxicity against human BT549 cells assessed as cell growth at 10 uM after 48 hrs by SRB assay relative to control; conditions: BT-549, 48 h, read-out: Activity; how it was run: as §1
MDA-MB-468 = experiment: Cytotoxicity against human MDA-MB-468 cells assessed as cell growth at 10 uM after 48 hrs by SRB assay relative to control; conditions: MDA-MB-468, 48 h, read-out: Activity

Compound	growth at 10 µM (K562) [%]	growth at 10 µM (HOP-62) [%]	growth at 10 µM (NCI-H226) [%]	growth at 10 µM (NCI-H23) [%]	growth at 10 µM (COLO 205) [%]	growth at 10 µM (HCC 2998) [%]	growth at 10 µM (HCT-116) [%]	growth at 10 µM (HCT-15) [%]	growth at 10 µM (KM12) [%]	growth at 10 µM (SW-620) [%]	growth at 10 µM (SNB-75) [%]	growth at 10 µM (Malme-3M) [%]	growth at 10 µM (MDA-MB-435) [%]	growth at 10 µM (SK-MEL-2) [%]	growth at 10 µM (OVCAR-3) [%]	growth at 10 µM (OVCAR-8) [%]	growth at 10 µM (786-0) [%]	growth at 10 µM (A498) [%]	growth at 10 µM (CAKI-1) [%]	growth at 10 µM (SN12C) [%]	further results
CCOC(=O)CCCn1c2c(c(C)c1-c1ccccc1)C1=NC(=O)CN1C(SC)=N2	90	111	110	110	129	127	112	114	96	110	80	116	111	114	110	99	100	118	100	127	growth at 10 µM (TK-10): 123%; growth at 10 µM (PC-3): 93%; growth at 10 µM (MCF7): 84%; growth at 10 µM (MDA-MB-231): 130%; growth at 10 µM (BT-549): 107%; growth at 10 µM (MDA-MB-468): 87%
CSC1=Nc2c(c(C)c(-c3ccccc3)n2CCCC(=O)O)C2=NC(=O)CN12	99	88	107	105	153	106	96	95	100	94	83	133	107	117	109	98	102	109	70	105	growth at 10 µM (TK-10): 135%; growth at 10 µM (PC-3): 94%; growth at 10 µM (MCF7): 94%; growth at 10 µM (MDA-MB-231): 107%; growth at 10 µM (BT-549): 94%; growth at 10 µM (MDA-MB-468): 90%
COC(=O)C(Cc1cnc[nH]1)NC(=O)CCCn1c(C)c(C)c2c1N=C(SC)N1CC(=O)N=C21 (stereo not drawn)	97	103	111	109	118	103	100	105	106	98	79	108	102	105	121	103	104	101	102	107	growth at 10 µM (TK-10): 111%; growth at 10 µM (PC-3): 88%; growth at 10 µM (MCF7): 92%; growth at 10 µM (MDA-MB-231): 112%; growth at 10 µM (BT-549): 107%; growth at 10 µM (MDA-MB-468): 96%
